Measurements reported in ChEMBL document CHEMBL3808334, “Synthesis and in vitro evaluation of novel triazine analogues as anticancer agents and their interaction studies with bovine serum albumin” (Eur J Med Chem, 2016).

Tests used:
Albumin = Albumin (Bos taurus, UniProt P02769); experiment: Binding affinity to bovine serum albumin assessed as red shift in emission intensity up to 20 uM by fluorescence spectroscopic analysis relative to control; assay type: ADME; conditions: cattle, isolated protein
Albumin, sequence (P02769 whole entry): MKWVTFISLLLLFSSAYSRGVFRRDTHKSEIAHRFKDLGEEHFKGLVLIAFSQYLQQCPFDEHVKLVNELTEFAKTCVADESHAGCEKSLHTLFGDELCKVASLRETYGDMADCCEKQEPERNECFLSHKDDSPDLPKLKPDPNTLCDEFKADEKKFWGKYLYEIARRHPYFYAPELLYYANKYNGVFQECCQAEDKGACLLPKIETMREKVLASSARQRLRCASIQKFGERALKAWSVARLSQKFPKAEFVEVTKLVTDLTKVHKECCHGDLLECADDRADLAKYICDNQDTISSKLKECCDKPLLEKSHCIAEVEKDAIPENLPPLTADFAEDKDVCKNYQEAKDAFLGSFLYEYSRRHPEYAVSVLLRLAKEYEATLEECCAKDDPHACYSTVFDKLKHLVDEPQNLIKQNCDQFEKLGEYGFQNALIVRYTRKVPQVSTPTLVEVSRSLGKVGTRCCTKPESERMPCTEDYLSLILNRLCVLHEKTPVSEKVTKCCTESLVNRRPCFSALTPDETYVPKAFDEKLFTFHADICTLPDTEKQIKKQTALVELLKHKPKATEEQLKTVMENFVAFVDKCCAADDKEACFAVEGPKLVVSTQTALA
Procedure, shortened: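 Fluorescence titration of 10 µM BSA in 0.1 M phosphate buffer pH 7.4 with compound at 0–20 µM, diluted from DMSO stocks. Excitation 280 nm, slit 10 nm, 1 cm quartz cell, 300 K. Changes in the 350 nm Trp emission, new bands near 370–373 nm and isoemissive points are read against BSA alone.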

MDA-MB-468 = experiment: Growth inhibition of human MDA-MB-468 cells assessed as cell growth at 10^-8 M incubated for 48 hrs by sulforhodamine B assay; assay type: functional; conditions: MDA-MB-468, 48 h, read-out: Activity
[1] = Growth inhibition of human RPMI8226 cells assessed as cell growth at 10^-7 M incubated for 48 hrs by sulforhodamine B assay; assay type: functional; conditions: RPMI-8226, 48 h, read-out: Activity
[2] = Growth inhibition of human SW620 cells assessed as cell growth at 10 uM incubated for 48 hrs by sulforhodamine B assay; assay type: functional; conditions: SW-620, 48 h, read-out: Activity
[3] = Growth inhibition of human HL-60(TB) cells assessed as cell growth at 10^-7 M incubated for 48 hrs by sulforhodamine B assay; assay type: functional; conditions: HL-60, 48 h, read-out: Activity
Procedure, shortened: (§1)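 Cells plated at 5,000–40,000/well according to doubling time and preincubated 24 h at 37 °C, 5% CO₂, with time-zero plates TCA-fixed. Drugs were kept as DMSO concentrates at 400× the top concentration and diluted in medium with 50 µg/ml gentamicin. Five 10-fold or ½-log dilutions were run for 48 h, followed by SRB staining and A515. Percent growth = (Ti−Tz)/(C−Tz)×100, or (Ti−Tz)/Tz×100 when Ti<Tz.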

Malme-3M = experiment: Growth inhibition of human MALME-3M cells assessed as cell growth at 10^-6 M incubated for 48 hrs by sulforhodamine B assay; assay type: functional; conditions: read-out: Activity
[4] = Growth inhibition of human RPMI8226 cells incubated for 48 hrs by sulforhodamine B assay; assay type: functional; conditions: RPMI-8226, 48 h
Procedure, shortened: (§2)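 Cells were plated at 5,000–40,000 per well according to doubling time and preincubated 24 h at 37 °C in 5% CO2; time-zero plates were then TCA-fixed. Five concentrations (10-fold or ½-log dilutions, DMSO stock) were incubated 48 h. Cells were TCA-fixed, stained with 0.4% SRB and read at 515 nm. GI50 was taken where [(Ti−Tz)/(C−Tz)]×100 = 50.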

[5] = Growth inhibition of human MOLT4 cells assessed as cell growth at 10^-8 M incubated for 48 hrs by sulforhodamine B assay; assay type: functional; conditions: MOLT-4, 48 h, read-out: Activity
[6] = Growth inhibition of human SF295 cells assessed as cell growth at 10^-6 M incubated for 48 hrs by sulforhodamine B assay; assay type: functional; conditions: SF-295, 48 h, read-out: Activity
[7] = Growth inhibition of human SF295 cells assessed as cell growth at 10^-4 M incubated for 48 hrs by sulforhodamine B assay; assay type: functional; conditions: SF-295, 48 h, read-out: Activity
[8] = Growth inhibition of human DU145 cells assessed as cell growth at 10^-7 M incubated for 48 hrs by sulforhodamine B assay; assay type: functional; conditions: DU-145, 48 h, read-out: Activity
Procedure, shortened: (§3)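 Cells seeded at 5,000–40,000/well according to doubling time and preincubated 24 h at 37 °C, 5% CO2. Time-zero plates were TCA-fixed. DMSO concentrate was diluted in medium with 50 µg/ml gentamicin to give five concentrations (10-fold or ½ log steps), then exposed 48 h. Cells were TCA-fixed, stained with 0.4% SRB and read at 515 nm. Percent growth was taken against time-zero and control; GI50, TGI and LC50 derived.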

SK-MEL-2 [9] = experiment: Growth inhibition of human SK-MEL-2 cells assessed as cell growth at 10 uM incubated for 48 hrs by sulforhodamine B assay; assay type: functional; conditions: SK-MEL-2, 48 h, read-out: Activity
[10] = Growth inhibition of human RXF393 cells assessed as cell growth at 10^-6 M incubated for 48 hrs by sulforhodamine B assay; assay type: functional; conditions: RXF 393, 48 h, read-out: Activity
[11] = Growth inhibition of human OVCAR5 cells incubated for 48 hrs by sulforhodamine B assay; assay type: functional; conditions: OVCAR-5, 48 h; procedure, shortened: as §2
T47D = experiment: Growth inhibition of human T47D cells assessed as cell growth at 10^-7 M incubated for 48 hrs by sulforhodamine B assay; assay type: functional; conditions: read-out: Activity
CCRF-CEM = experiment: Growth inhibition of human CCRF-CEM cells assessed as cell growth at 10^-8 M incubated for 48 hrs by sulforhodamine B assay; assay type: functional; conditions: read-out: Activity
Procedure, shortened: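 Leukemia line in the five-dose format: five concentrations from 10-fold or ½-log serial dilutions. Plated at 5,000–40,000 cells per well, preincubated 24 h, then compound added for 48 h at 37 °C, 5% CO₂. Sulforhodamine B absorbance read at 515 nm. Growth is computed against time-zero (Tz) and control (C) readings; GI₅₀ is where [(Ti−Tz)/(C−Tz)]×100 = 50.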

M14 = experiment: Growth inhibition of human M14 cells assessed as cell growth at 10 uM incubated for 48 hrs by sulforhodamine B assay; assay type: functional; conditions: M14, 48 h, read-out: Activity
[12] = Growth inhibition of human HL-60(TB) cells assessed as cell growth at 10^-6 M incubated for 48 hrs by sulforhodamine B assay; assay type: functional; conditions: HL-60, 48 h, read-out: Activity; procedure, shortened: as §1
[13] = Growth inhibition of human HCC2998 cells assessed as cell growth at 10^-6 M incubated for 48 hrs by sulforhodamine B assay; assay type: functional; conditions: HCC 2998, 48 h, read-out: Activity; procedure, shortened: as §3
NCI-H23 = experiment: Growth inhibition of human NCI-H23 cells assessed as cell growth at 10^-7 M incubated for 48 hrs by sulforhodamine B assay; assay type: functional; conditions: NCI-H23, 48 h, read-out: Activity
[14] = Growth inhibition of human SNB19 cells assessed as cell growth at 10^-7 M incubated for 48 hrs by sulforhodamine B assay; assay type: functional; conditions: SNB-19, 48 h, read-out: Activity
NCI-H322M = experiment: Growth inhibition of human NCI-H322M cells assessed as cell growth at 10^-4 M incubated for 48 hrs by sulforhodamine B assay; assay type: functional; conditions: read-out: Activity
SR = experiment: Growth inhibition of human SR cells assessed as cell growth at 10 uM incubated for 48 hrs by sulforhodamine B assay; assay type: functional; conditions: read-out: Activity
SK-MEL-2 [15] = experiment: Growth inhibition of human SK-MEL-2 cells assessed as cell growth at 10^-4 M incubated for 48 hrs by sulforhodamine B assay; assay type: functional; conditions: SK-MEL-2, 48 h, read-out: Activity
[16] = Growth inhibition of human HCT116 cells assessed as cell growth at 10^-4 M incubated for 48 hrs by sulforhodamine B assay; assay type: functional; conditions: HCT-116, 48 h, read-out: Activity; procedure, shortened: as §3
[17] = read-out: LC50 (the source's name)
[18] = read-out: pLC50 (the source's name) (converted)

SMILES	Activity (Albumin) [nm]	growth at 0.01 µM (MDA-MB-468) [%]	growth at 0.1 µM [1] [%]	growth at 10 µM [2] [%]	growth at 0.1 µM [3] [%]	growth at 1 µM (Malme-3M) [%]	GI50 ([4]; read-out: GI50) [µM]	TGI ([4]; read-out: TGI) [µM]	GI50 ([4]; read-out: pGI50 (converted)) [µM]	TGI ([4]; read-out: pTGI (converted)) [µM]	growth at 0.01 µM [5] [%]	growth at 1 µM [6] [%]	growth at 100 µM [7] [%]	growth at 0.1 µM [8] [%]	growth at 10 µM (SK-MEL-2 [9]) [%]	growth at 1 µM [10] [%]	GI50 ([11]; read-out: GI50) [µM]	TGI ([11]; read-out: TGI) [µM]	GI50 ([11]; read-out: pGI50 (converted)) [µM]	TGI ([11]; read-out: pTGI (converted)) [µM]	further results
c1ccc(-c2nc(Nc3ccc(-c4nc5ccccc5[nH]4)cc3)nc(N3CCOCC3)n2)cc1	20	96	97	-82.9	26	103	1.11	4.23	1.12	4.27	96	64	-71	95	-52.7	30	2.16	4.02	2.14	3.98	CC50 [4, 17]: > 100 µM; CC50 [4, 18]: > 100 µM; CC50 [11, 17]: 7.49 µM; CC50 [11, 18]: 7.41 µM; growth at 0.1 µM (T47D): 109%; growth at 0.01 µM (CCRF-CEM): 102%; growth at 10 µM (M14): -80.7%; growth at 1 µM [12]: -7%; growth at 1 µM [13]: 93%; growth at 0.1 µM (NCI-H23): 95%; growth at 0.1 µM [14]: 95%; growth at 100 µM (NCI-H322M): -62%; growth at 10 µM (SR): 8.94%; growth at 100 µM (SK-MEL-2 [15]): -83%; growth at 100 µM [16]: -69%
Clc1ccc(-c2nc(Nc3ccc(-c4nc5ccccc5[nH]4)cc3)nc(N3CCOCC3)n2)cc1	22	99	99	-74.2	90	111	0.257	0.682	0.257	0.676	98	77	-10	96	-71.3	-56	0.505	1.94	0.501	1.95	growth at 0.1 µM (T47D): 92%; growth at 0.01 µM (CCRF-CEM): 98%; growth at 10 µM (M14): -82.6%; growth at 1 µM [12]: -29%; growth at 1 µM [13]: 15%; growth at 0.1 µM (NCI-H23): 92%; growth at 0.1 µM [14]: 95%; growth at 100 µM (NCI-H322M): -22%; growth at 10 µM (SR): -83.3%; growth at 100 µM (SK-MEL-2 [15]): -40%; growth at 100 µM [16]: -34%
Fc1ccc(-c2nc(Nc3ccc(-c4nc5ccccc5[nH]4)cc3)nc(N3CCOCC3)n2)cc1	23	97	99	3.57	79	104	1.93	6.54	1.95	6.61	98	72	-35	100	-19.2	24	2.7	8.9	2.69	8.91	CC50 [4, 17]: > 100 µM; CC50 [4, 18]: > 100 µM; CC50 [11, 17]: > 100 µM; CC50 [11, 18]: > 100 µM; growth at 0.1 µM (T47D): 93%; growth at 0.01 µM (CCRF-CEM): 102%; growth at 10 µM (M14): -7.64%; growth at 1 µM [12]: 81%; growth at 1 µM [13]: 94%; growth at 0.1 µM (NCI-H23): 91%; growth at 0.1 µM [14]: 97%; growth at 100 µM (NCI-H322M): 9%; growth at 10 µM (SR): 6.01%; growth at 100 µM (SK-MEL-2 [15]): -50%; growth at 100 µM [16]: -78%
c1ccc2[nH]c(-c3ccc(Nc4nc(N5CCCCC5)nc(N5CCOCC5)n4)cc3)nc2c1	25	104	95	5.3	100	98	2.23	6.58	2.24	6.61	99	84	-56	104	-20.6	46	4.06	29.3	4.07	29.5	CC50 [4, 17]: > 100 µM; CC50 [4, 18]: > 100 µM; CC50 [11, 17]: > 100 µM; CC50 [11, 18]: > 100 µM; growth at 0.1 µM (T47D): 94%; growth at 0.01 µM (CCRF-CEM): 99%; growth at 10 µM (M14): -24.5%; growth at 1 µM [12]: 100%; growth at 1 µM [13]: 105%; growth at 0.1 µM (NCI-H23): 93%; growth at 0.1 µM [14]: 98%; growth at 100 µM (NCI-H322M): 10%; growth at 10 µM (SR): 9.79%; growth at 100 µM (SK-MEL-2 [15]): -68%; growth at 100 µM [16]: -75%
